Results of several laboratories.
Each line is one published result; the experiments were not run side by side.

O=C(Oc1ccc(Br)cc1)[c-]1cccc1.[Fe+2].c1cc[cH-]c1  IC50 (MCF-10A; cell growth or viability, MTT; 72 h): 353 µM
O=C(O)CCCc1ccc(N(CCCl)CCCl)cc1  IC50 (MCF-10A; cell growth or viability, CCK-8; 48 h): > 50 µM
CN1CCCN=C1/C=C/c1cccs1  inhibition (human PBMC; cell migration; 10 µM): 76%
Cn1cncc1[C@@](N)(c1ccc(Cl)cc1)c1ccc2c(c1)c(-c1cccc(Cl)c1)cc(=O)n2C  IC50 (CAL-27; cell growth or viability; 72 h): 9.78 µM
CCCCCCCCCCCCCCCC[N+](C)(C)C  IC50 (MDCK; cell growth or viability, MTT): 9 µM
N[C@@H](Cc1ccc(N(CCCl)CCCl)cc1)C(=O)O  IC50 (MCF-10A; cell growth or viability, CCK-8; 48 h): > 50 µM
O=C(Oc1ccc(-n2cccc2)cc1)[c-]1cccc1.[Fe+2].c1cc[cH-]c1  IC50 (MCF-10A; cell growth or viability, MTT; 72 h): 1.8 µM
O=C(O)c1ccccc1NCc1ccco1  inhibition (human PBMC; cell migration; 10 µM): 82%
COc1cc2c3c(n(CCCNCCO)c(=O)c2cc1OC)-c1cc2c(cc1C3=O)OCO2  GI50 (HOP-62; cell growth or viability): 0.02 µM
Cc1cc(C)c(N2CCN(c3c(C)cc(C)cc3C)C2=[Se])c(C)c1  IC50 (HCT-15; cell growth or viability, MTT; 72 h): 10.2 µM
NS(=O)(=O)c1cc(C(=O)O)c(NCc2ccco2)cc1Cl  IC50 (human PBMC; cell migration, inhibitor): ~1 µM
O=C(O)C(Cl)Cl  IC50 (HCT-15; cell growth or viability, MTT; 72 h): > 50 µM
CCCCCCc1ccc(O)cc1O  inhibition (human PBMC; cell migration; 10 µM): 57%
[Se]=c1n(C2CCCCC2)ccn1C1CCCCC1  IC50 (HCT-15; cell growth or viability, MTT; 72 h): 14.2 µM
O=C(O)c1cc(S(=O)(=O)NCc2ccco2)c(Cl)cc1N1CCCCC1  inhibition (human PBMC; cell migration; 10 µM): 42%
O=C(c1cc(Cl)c(Cl)[nH]1)c1c(O)cccc1O  IC50 (MDCK; cell growth or viability, MTT; 72 h): 1.3 µg/mL
